# Publication PMC3112262 (The Journal of surgical research, 2011)
# Ends that are not written are not given here.
# Assays:
# [1] = tested on: MK2; conditions: ref [35]; cited from earlier work
# [2] = tested on: human pleural mesothelial cells (CRL-9444); experiment: IL-6 ELISA, cytokine-stimulated mesothelial cells; format: cell-based; conditions: for cytokine-induced IL-6 expression, time and dose dependence: 0.1, 1, or 10 ng/mL cytokine, 2, 6, 12, 24 h, triplicate
# Outline: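 Human pleural mesothelial cells were grown in supplemented Medium199 with 10% FBS and held 24 h in serum-free medium before cytokine (IL-1β or TNF-α) and/or test compound treatment. Media IL-6 was measured by sandwich ELISA at room temperature with 300 rpm shaking and ABTS substrate. Absorbance was read at 405 nm minus 650 nm every 5 min for 50 min. Samples were run in triplicate and normalised to cell number by Hoechst 33342 DNA stain.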
# [3] = tested on: HSPB1 in human keloid fibroblasts; conditions: ref [36]; cited from earlier work
# [4] = biological target: kinase; conditions: cited from earlier work
# [5] = effect of the CPP sequence; ref [37]; cited from earlier work
# [6] = tested on: hnRNPA0 in mesothelial cells; experiment: Western blot, hnRNPA0 phosphorylation; format: cell-based, human; conditions: 1 ng/ml IL-1β
# Outline: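 Human pleural mesothelial cell line grown to confluence, serum-starved 24 h, then given 1 ng/ml IL-1β with or without test compound (1000 or 3000 µM), added together, for 6 and 12 h. Lysed in urea/phosphatase-inhibitor buffer. 20 µg protein run on 12% gels, probed for phospho-hnRNPA0 (Ser84) and β-actin, detected by infrared imaging. Band intensity normalized to β-actin.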
# [7] = biological target: human recombinant MK2 (h) (Homo sapiens, UniProt P49137); experiment: Radiometric MK2 kinase inhibition; format: biochemical
# [8] = tested on: rat colon anastomosis; experiment: Anastomotic healing: hydroxyproline assay; format: in vivo; conditions: single treatment at surgery, both time points (4 and 10 days)
# [9] = tested on: rat colon anastomosis; conditions: in vivo
# [10] = rat
# [11] = tested on: mesothelial cells; conditions: ref [37]; cited from earlier work
# human recombinant MK2 (h), sequence (P49137 whole entry): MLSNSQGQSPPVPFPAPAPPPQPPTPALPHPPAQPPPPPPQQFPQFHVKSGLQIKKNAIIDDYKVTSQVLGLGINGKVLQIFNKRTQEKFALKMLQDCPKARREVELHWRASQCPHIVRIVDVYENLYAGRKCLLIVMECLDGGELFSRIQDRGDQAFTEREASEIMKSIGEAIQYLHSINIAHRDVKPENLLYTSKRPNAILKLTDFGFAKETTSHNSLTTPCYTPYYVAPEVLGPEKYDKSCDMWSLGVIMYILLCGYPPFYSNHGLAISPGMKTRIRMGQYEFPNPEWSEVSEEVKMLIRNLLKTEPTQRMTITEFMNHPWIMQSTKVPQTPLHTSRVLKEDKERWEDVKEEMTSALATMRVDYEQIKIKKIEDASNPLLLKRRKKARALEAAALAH
substance,measurement,setting,value
KKKALNRQLGVAA [Hayess and Benndorf peptide],MK2 activity in vitro,[1],does inhibit MK2 activity in vitro
TNF-α,"IL-6 expression, 0.1 ng/mL",[2]; 0.1 ng/mL TNF-α,rarely produced significant increases in IL-6
same,"IL-6 expression, 1 ng/mL","[2]; 1 ng/mL TNF-α, versus untreated control",did not always significantly upregulate IL-6 expression above the untreated control
same,"cytokine-induced IL-6 expression, time and dose dependence",[2],increased IL-6 expression in a time- and dose-dependent manner
same,IL-6 induction potency relative to IL-1β,[2]; excluding 24-hour time point for the highest TNF-α dose,less potent inducer of IL-6 expression than IL-1β
WLRRIKAWLRRIKALNRQLGVAA,HSPB1 phosphorylation,[3],inhibited HSPB1 phosphorylation in human keloid fibroblasts
same,kinase specificity,"[4]; effect of the CPP sequence, ref [37]",dramatically decreased the kinase specificity of the peptide
same,toxicity,[5],increased its associated toxicity
"IL-1β: interleukin-1β (Peprotech), stimulating cytokine","IL-6 expression after six hours, all three concentrations","[2]; 0.1, 1, 10 ng/mL IL-1β, 6 h",significantly increased IL-6 expression after six hours (p<0.05)
same,"cytokine-induced IL-6 expression, time and dose dependence",[2],increased IL-6 expression in a time- and dose-dependent manner
same,"IL-6 expression at 24 hours, two higher concentrations","[2]; 1 and 10 ng/mL IL-1β, 24 h",induced similar levels of IL-6 expression
same,upregulation of phosphorylated hnRNPA0,"[6]; 6 h, compared to controls, normalized to β-actin",2 fold
same,phosphorylation of hnRNPA0 at 12 hours,[6]; 12 h,no longer upregulates the phosphorylation of hnRNPA0
YARAAARQARAKALARQLGVAA-NH2 [MMI-0100],IC50,[7],22 µM
same,intestinal hydroxyproline content in words,[8],"did not significantly affect rat weight gain, anastomosis bursting pressure or intestinal hydroxyproline (OHP) content at either time point"
same,anastomosis bursting pressure in words,[9],"did not significantly affect rat weight gain, anastomosis bursting pressure"
same,in vivo side effects,[10],no obvious in vivo side effects
same,animals lost from the treatment group,[10]; in vivo,One animal was lost
same,complications of anastomosis,[10]; in vivo,did not cause any of these complications
same,highest concentration used versus toxic dose for mesothelial cells,[11],well below the toxic dose for mesothelial cells
YARAAARQARA,peptide specificity conferred by the CPP,[4]; ref [38],maximizes peptide specificity
